Data from ChEMBL document CHEMBL3525985, “Regiospecificity and stereospecificity of human UDP-glucuronosyltransferases in the glucuronidation of estriol, 16-epiestriol, 17-epiestriol, and 13-epiestradiol” (Drug Metab Dispos, 2013).

Assays:
Format in all cases: ADME
[1] = target: UDP-glucuronosyltransferase 1A10 (Homo sapiens, UniProt Q9HAW8, F93G); test: Drug metabolism assessed as human UGT1A10 F93G mutant-mediated 13-epiestradiol-3-glucuronide formation at 200 uM after 15 to 60 mins by HPLC analysis in presence of UDPGA
Method in brief: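 Screening at a single substrate concentration of 200 μM, in triplicate. The reaction used 5 or 50 µg of UGT-enriched insect cell membranes in 50 mM phosphate pH 7.4 with 10 mM MgCl₂ and 5 mM UDPGA, 10% final DMSO. Incubation was 15–60 min at 37°C. Perchloric acid stopped the reaction and supernatants were analysed by HPLC. Controls lacked UDPGA. Rates were normalized to relative UGT expression level.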

[2] = target: T1, UDP-glucuronosyltransferase 2B15 (Homo sapiens, UniProt P54855); test: Drug metabolism assessed as recombinant human C-terminal His-tagged UGT2B15-mediated 13-epiestradiol-3-glucuronide/13-epiestradiol-17-glucuronide formation at 200 uM after 15 to 60 mins by HPLC analysis in presence of UDPGA; conditions: recombinant enzyme, in the assay text read “UGT2B15-mediated” for “C-terminal His-tagged UGT2B15-mediated”
T1 sequence (P54855 whole entry): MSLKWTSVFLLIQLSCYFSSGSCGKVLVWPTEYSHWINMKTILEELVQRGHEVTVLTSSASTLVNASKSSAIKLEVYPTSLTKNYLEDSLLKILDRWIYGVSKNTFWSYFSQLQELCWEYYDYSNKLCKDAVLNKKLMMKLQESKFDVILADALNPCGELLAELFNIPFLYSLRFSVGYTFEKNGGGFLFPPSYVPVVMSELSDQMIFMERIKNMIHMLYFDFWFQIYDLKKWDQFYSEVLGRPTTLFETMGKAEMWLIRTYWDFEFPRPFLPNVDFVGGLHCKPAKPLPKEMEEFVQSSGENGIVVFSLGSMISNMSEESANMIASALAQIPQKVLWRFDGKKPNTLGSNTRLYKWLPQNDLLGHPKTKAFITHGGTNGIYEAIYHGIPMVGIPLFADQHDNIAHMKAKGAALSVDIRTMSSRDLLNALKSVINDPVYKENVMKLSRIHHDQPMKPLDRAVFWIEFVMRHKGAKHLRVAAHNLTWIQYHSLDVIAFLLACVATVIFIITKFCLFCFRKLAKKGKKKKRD
Method in brief: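 UGT2B15 was a commercial enzyme without a His-tag, so rates were not normalized to expression. Screening used 200 μM substrate in triplicate, with membranes in 50 mM phosphate pH 7.4, 10 mM MgCl₂, 5 mM UDPGA and 10% DMSO. Incubation was 15–60 min at 37°C. The reaction was stopped with perchloric acid and analysed by HPLC. Controls lacked UDPGA.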

[3] = target: T2, UDP-glucuronosyltransferase 1A8 (Homo sapiens, UniProt Q9HAW9); test: Drug metabolism assessed as recombinant human C-terminal His-tagged UGT1A8-mediated 16-epiestriol-3-glucuronide formation after 15 to 60 mins by Michaelis-Menten equation analysis in presence of UDPGA; conditions: recombinant enzyme
T2 sequence (Q9HAW9 whole entry): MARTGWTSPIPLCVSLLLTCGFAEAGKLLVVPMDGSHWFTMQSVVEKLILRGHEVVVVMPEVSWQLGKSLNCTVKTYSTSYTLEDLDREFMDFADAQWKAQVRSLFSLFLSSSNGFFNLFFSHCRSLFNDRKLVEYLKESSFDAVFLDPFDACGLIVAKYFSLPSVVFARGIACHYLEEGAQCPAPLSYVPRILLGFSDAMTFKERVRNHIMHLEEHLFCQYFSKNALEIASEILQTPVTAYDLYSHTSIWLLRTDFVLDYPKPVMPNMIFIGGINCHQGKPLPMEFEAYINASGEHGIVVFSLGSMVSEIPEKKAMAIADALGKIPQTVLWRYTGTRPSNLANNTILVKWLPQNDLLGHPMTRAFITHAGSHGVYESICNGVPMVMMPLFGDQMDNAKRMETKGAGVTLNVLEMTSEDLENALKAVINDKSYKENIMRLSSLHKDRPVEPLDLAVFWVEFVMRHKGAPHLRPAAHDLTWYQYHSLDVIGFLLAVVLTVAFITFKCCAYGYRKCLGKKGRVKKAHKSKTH

[4] = target: T3, UDP-glucuronosyltransferase 1A10 (Homo sapiens, UniProt Q9HAW8); test: Inhibition of recombinant human C-terminal His-tagged UGT1A10 after 15 to 60 mins by Michaelis-Menten equation analysis in presence of UDPGA
T3 sequence (Q9HAW8 whole entry): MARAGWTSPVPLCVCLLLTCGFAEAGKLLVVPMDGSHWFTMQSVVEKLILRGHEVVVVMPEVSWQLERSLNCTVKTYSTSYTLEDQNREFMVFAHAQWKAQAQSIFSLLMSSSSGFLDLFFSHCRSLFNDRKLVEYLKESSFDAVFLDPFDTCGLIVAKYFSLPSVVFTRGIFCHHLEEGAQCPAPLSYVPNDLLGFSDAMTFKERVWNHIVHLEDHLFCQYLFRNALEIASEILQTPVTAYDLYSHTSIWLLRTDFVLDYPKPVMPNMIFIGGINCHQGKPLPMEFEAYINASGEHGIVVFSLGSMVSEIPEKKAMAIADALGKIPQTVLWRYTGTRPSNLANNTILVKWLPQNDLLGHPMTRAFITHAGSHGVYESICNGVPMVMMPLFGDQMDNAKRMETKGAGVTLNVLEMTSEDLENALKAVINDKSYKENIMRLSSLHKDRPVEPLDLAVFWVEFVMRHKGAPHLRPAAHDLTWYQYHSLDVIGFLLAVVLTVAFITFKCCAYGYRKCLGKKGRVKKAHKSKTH
Method in brief: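 Kinetics with His-tagged UGT-enriched insect-cell membranes (5 or 50 µg): aglycone 0.2–300 µM in 10% DMSO, 5 mM UDPGA, 10 mM MgCl₂, 50 mM phosphate pH 7.4, 15–60 min at 37°C. Substrate consumption kept at or below 10%. Glucuronides quantified by HPLC in triplicate, rates normalized to expression, and data fitted to Michaelis-Menten.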

Sequence of UDP-glucuronosyltransferase 1A10 (Homo sapiens, UniProt Q9HAW8, F93G) (Q9HAW8 26-530 F93G limits assumed): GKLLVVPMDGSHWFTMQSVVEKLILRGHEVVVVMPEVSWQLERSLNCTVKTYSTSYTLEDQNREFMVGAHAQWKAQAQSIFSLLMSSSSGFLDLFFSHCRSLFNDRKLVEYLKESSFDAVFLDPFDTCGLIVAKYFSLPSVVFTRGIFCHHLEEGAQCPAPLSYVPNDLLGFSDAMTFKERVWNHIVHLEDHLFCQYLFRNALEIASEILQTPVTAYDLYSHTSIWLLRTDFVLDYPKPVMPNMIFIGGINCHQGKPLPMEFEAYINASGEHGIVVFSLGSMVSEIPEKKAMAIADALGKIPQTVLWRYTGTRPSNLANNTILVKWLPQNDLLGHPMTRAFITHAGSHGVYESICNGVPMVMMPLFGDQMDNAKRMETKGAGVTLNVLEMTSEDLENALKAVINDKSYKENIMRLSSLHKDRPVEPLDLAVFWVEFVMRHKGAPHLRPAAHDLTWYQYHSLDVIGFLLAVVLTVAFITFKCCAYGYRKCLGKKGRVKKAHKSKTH

| Drug metabolism [1] | Drug metabolism [2] | Drug metabolism [3] | Ki [4] | Compound |
| --- | --- | --- | --- | --- |
| metabolite_detected | metabolite_detected | – | – | C[C@@]12CC[C@@H]3c4ccc(O)cc4CC[C@H]3[C@@H]1CC[C@@H]2O |
| – | – | 0.5 pmol/min/mg | 98.1 µM | C[C@]12CC[C@@H]3c4ccc(O)cc4CC[C@H]3[C@@H]1C[C@H](O)[C@@H]2O [EPIESTRIOL] |
